# Source: ChEMBL document CHEMBL1130107, “Discovery of CGS 27023A, a non-peptidic, potent, and orally active stromelysin inhibitor that blocks cartilage degradation in rabbits” (J Med Chem, 1997)
# Molecular target: T1, Stromelysin-1 (Homo sapiens, UniProt P08254)
# Experiment: Inhibition activity against recombinant human stromelysin (Matrix metalloprotease-3) (Inactive); call rule not given here
# Procedure, shortened: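 Substance P (0.5 mM) cleaved by recombinant human stromelysin (8 μg, 2 units) for 30 min at 37 °C with test compound diluted from 10 mM stock into assay buffer. Reaction stopped with 10 mM EDTA. Substance P 7-11 fragment quantified by RP-8 HPLC. IC50 versus inhibitor-free control, mean of two independent measurements. Ki derived from mean IC50 by Waley's method.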
# T1 sequence (P08254 whole entry): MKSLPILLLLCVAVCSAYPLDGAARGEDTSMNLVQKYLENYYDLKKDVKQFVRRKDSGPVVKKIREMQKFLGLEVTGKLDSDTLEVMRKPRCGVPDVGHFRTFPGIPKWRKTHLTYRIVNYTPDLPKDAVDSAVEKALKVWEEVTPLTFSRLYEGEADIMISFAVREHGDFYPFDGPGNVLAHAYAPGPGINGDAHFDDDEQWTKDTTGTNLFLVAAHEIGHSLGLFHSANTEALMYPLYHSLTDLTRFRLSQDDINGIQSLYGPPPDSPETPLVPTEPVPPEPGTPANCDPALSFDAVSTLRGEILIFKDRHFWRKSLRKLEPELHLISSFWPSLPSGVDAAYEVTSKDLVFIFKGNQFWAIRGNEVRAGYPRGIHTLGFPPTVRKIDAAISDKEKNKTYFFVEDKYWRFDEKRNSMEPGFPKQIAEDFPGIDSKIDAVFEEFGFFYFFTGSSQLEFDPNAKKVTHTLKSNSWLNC
row,Ki,SMILES
1,Not Active,CC(C)CN(CC(=O)NO)S(=O)(=O)c1ccc([N+](=O)[O-])cc1
2,Not Active,CC(C)CN(CC(=O)NO)S(=O)(=O)c1ccc(S(C)(=O)=O)cc1
3,Not Active,CC(C)CN(CC(=O)NO)S(=O)(=O)c1ccc(C(C)(C)C)cc1

# Molecular target: T1, Stromelysin-1
# Experiment: Inhibition activity against recombinant human stromelysin (Matrix metalloprotease-3)
row,SMILES,Ki [nM]
1,CC(C)CN(CC(=O)NO)S(=O)(=O)c1ccc(N(C)C)cc1,4400
2,COc1ccc(S(=O)(=O)N(Cc2ccccc2)C(C(=O)NO)C(C)C)cc1 (stereo not drawn),92
3,COc1ccc(S(=O)(=O)N(Cc2ccccc2)[C@@H](C)C(=O)NO)cc1,141
4,COc1ccc(S(=O)(=O)N(Cc2ccccc2)C(C)C(=O)NO)cc1 (stereo not drawn),86
5,COc1ccc(CN(CC(=O)NO)S(=O)(=O)c2ccc(OC)cc2)cc1,104
6,COc1ccc(S(=O)(=O)NCC(=O)NO)cc1,4400
7,COc1ccc(S(=O)(=O)N(CC(=O)NO)Cc2ccc3ccccc3n2)cc1,134
8,COc1ccc(S(=O)(=O)N(CCC(C)C)CC(=O)NO)cc1,94

# Next, values leading:
row,Ki [nM],SMILES
1,36,COc1ccc(S(=O)(=O)N(Cc2ccccc2)[C@H](C)C(=O)NO)cc1
2,61,COc1ccc(S(=O)(=O)N(CC(=O)NO)CC2CCCCC2)cc1
3,71,COc1ccc(S(=O)(=O)N(Cc2ccccc2)C(Cc2ccccc2)C(=O)NO)cc1 (stereo not drawn)
4,70,COc1ccc(S(=O)(=O)N(CC(=O)NO)Cc2ccccc2)cc1
5,23,COc1ccc(S(=O)(=O)N(Cc2ccccc2)[C@H](CC(C)C)C(=O)NO)cc1
6,29,COc1ccc(S(=O)(=O)N(Cc2ccccc2)[C@H](Cc2ccccc2)C(=O)NO)cc1
7,34,COc1ccc(S(=O)(=O)N(Cc2ccccc2)[C@@H](C(=O)NO)C(C)C)cc1
